Screening results: PubChem BioAssay, several laboratories
TAAR1 ag – human TAAR1 agonism; Q96RJ0; CHO RD-HGA16 TAAR1, Fluo-8 calcium fluorescence; vehicle wells 0%, saturating PEA agonist 100%; hit rate 0.99% among 360,000; activation, % at 3 µM;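 active = activation above the mean activation of all test compounds in the run plus 3 SD, cut at about 38% in these data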
Target sequence (Q96RJ0 whole entry, looked up): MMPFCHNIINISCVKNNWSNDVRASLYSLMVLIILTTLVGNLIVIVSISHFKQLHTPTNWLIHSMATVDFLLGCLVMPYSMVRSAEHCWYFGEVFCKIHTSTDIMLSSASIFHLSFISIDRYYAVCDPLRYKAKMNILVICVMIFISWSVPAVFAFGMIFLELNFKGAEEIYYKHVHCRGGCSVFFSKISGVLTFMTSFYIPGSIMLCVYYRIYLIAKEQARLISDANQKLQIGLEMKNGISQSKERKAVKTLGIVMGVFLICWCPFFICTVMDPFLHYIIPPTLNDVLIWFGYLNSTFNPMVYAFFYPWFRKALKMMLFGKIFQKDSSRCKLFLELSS
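Test system: RD-HGA16 (CHO) cells co-expressing Gα16 and hTAAR1 | Doses: Single dose, 3 µM | Schedule: 17-24 h seeding, 75 min 37 °C dye, 30 min RT | Evaluation: % activation from peak over basal fluorescence ratio, DMSO-to-PEA scaled | Technique: Kinetic Fluo-8 calcium fluorescence | Benchmarks: Low control DMSO, high control PEA (EC100)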
NTR1 agonist – activates human neurotensin receptor 1. activation, % at 20 µM. NTR1-U2OS beta-arrestin-GFP spot imaging, agonist mode. hit rate 0.17% among 330,000;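 active = activation at or above 40% of the spot to cytoplasm intensity ratio, with at least 20 cells analyzed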;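 also: 0% = DMSO without peptide and 100% = 100 nM NTR1 peptide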
Target sequence (P30989 whole entry, looked up): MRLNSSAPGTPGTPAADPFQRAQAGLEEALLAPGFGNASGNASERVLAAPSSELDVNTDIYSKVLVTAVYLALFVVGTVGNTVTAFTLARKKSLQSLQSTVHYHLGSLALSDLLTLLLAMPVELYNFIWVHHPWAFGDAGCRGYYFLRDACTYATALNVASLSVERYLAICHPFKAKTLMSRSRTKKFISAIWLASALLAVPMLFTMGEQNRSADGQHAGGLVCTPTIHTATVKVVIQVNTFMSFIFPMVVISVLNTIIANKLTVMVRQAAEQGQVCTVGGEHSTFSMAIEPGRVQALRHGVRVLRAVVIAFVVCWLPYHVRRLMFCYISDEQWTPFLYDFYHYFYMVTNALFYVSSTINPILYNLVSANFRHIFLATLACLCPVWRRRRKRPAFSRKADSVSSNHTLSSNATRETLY
TAAR1 antagonist – human TAAR1 antagonism; Q96RJ0; CHO RD-HGA16 TAAR1, Fluo-8 calcium fluorescence, antagonist; AID 624466; hit rate 1.5% among 360,000; inhibition, % at 3 µM;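 active = inhibition above a per-plate cutoff, the mean inhibition of test compounds on that plate plus 3 SD, cut at about 49% in these data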;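 also: 0% = DMSO plus EC80 beta-PEA response and 100% = DMSO alone without agonist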
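System: RD-HGA16 CHO cells with stable hTAAR1 and Gα16 | Probe or stimulus: EC80 β-phenethylamine stimulus | Dosing: 3 µM, single point | Times: Dye loading 75 min at 37 °C, then 30 min room temperature | Measured by: Fluo-8 calcium-sensitive fluorescence | Read-out basis: % inhibition of agonist calcium response | Replicates: n of 1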
OX1R antag-1 – human HCRTR1 antagonism; AID 434989; CHO/OX1R cells, Fluo-8 calcium fluorescence, orexin A; inhibition, % at 5 µM; hit rate 0.43% among 330,000;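 active = inhibition above its plate's threshold, mean inhibition of all tested compounds on the plate plus 3 SD, cut at about 37% in these data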;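 also: 0% = orexin A challenge wells and 100% = SB-334867-A antagonist wells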
OX1R antag-2 – OX1R (human) antagonism. OX1R-expressing cells, FRET antagonist read-out. inhibition, % at 6.6 µM. hit rate 1.8% among 330,000. AID 485270; in the data active = inhibition mostly above about 38%, no sharp cut-off; inactive = mostly below about 40%;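 also: 0% = agonist challenge alone and 100% = reference antagonist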
CHO parental Ca – signal in parental CHO cells, OX1R antagonist counter-screen; parental CHO-K1, ATP-induced calcium, Fluo-8 fluorescence; inhibition, % at 5.6 µM; hit rate 0.63% among 330,000; AID 463079;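 active = inhibition above that plate's mean sample inhibition plus 3 SD, cut at about 26% in these data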;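 also: 0% = ATP-challenged DMSO wells and 100% = DMSO wells without ATP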
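Assay system: parental CHO cells; Read-out basis: percent inhibition of ATP-evoked calcium rise, normalized to controls; Benchmarks: ATP and no-ATP DMSO wells; Compound dosing: single nominal dose of 5.6 µM per compound; Signal: Fluo-8 calcium dye fluorescence; Also added: ATP as calcium-mobilizing challenge; Repeats: singlicate.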
nonsel antag count – counter-screen for TAAR1 antagonists: nonselective antagonists; shares compounds with TAAR1 antagonist; counterscreen cell line, calcium fluorescence, antagonist mode; inhibition, % at 3 µM; hit rate 77% among 2,400; AID 651780; in the data active = inhibition above about 22%;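 also: CHO-Ga16 host cells stimulated with ATP at an EC80 level; 0% = agonist EC80 plus vehicle and 100% = vehicle without agonist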
TAAR1 antag conf – human TAAR1 antagonism, confirmed. TAAR1-expressing cells, fluorescence antagonist read-out. shares compounds with TAAR1 antagonist. inhibition, % at 3 µM. hit rate 40% among 2,400. AID 651785; in the data active = inhibition above about 49%;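 also: CHO-Ga16 host cells challenged with agonist PEA near its EC80; 0% = agonist at EC80 plus vehicle and 100% = vehicle with no agonist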
Ga16 nonsel ag – nonselective Ga16 agonist in TAAR1 antagonist counter-screen; shares compounds with TAAR1 antagonist; Ga16-expressing cells, calcium fluorescence, agonist counterscreen; activation, % at 3 µM; hit rate 18% among 2,400; AID 651953; in the data active = activation above about 12%;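 also: 0% = vehicle wells and 100% = saturating stimulus response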
TAAR1 ag count – counter-screen for human TAAR1 antagonists: TAAR1 agonists | shares compounds with TAAR1 antagonist | hTAAR1 cell line, fluorescence activation, agonist mode | activation, % at 3 µM | hit rate 2% among 2,400 | AID 651955; in the data active = activation above about 37%;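 also: CHO cells stably expressing TAAR1 with calcium dye readout; 0% = DMSO vehicle and 100% = full agonist response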
The depositor's hits bear a star. A selection: hits, their analogues and other compounds. The true share with any hit is near 4%.

For COc1ccc(-c2ccc(C(=O)NCc3ccc(C(F)(F)F)cc3)c3occc23)c(C)c1 the results were TAAR1 ag 2 and TAAR1 antagonist -6.
Screening COC(=O)[C@]12C[C@H](CC(=O)NCCCCc3ccccc3)C(=O)N(Cc3ccccc3)C1=C[C@H](C1CCCC1)O[C@@H]2C returned TAAR1 ag 0 and TAAR1 antagonist -15.
Screening C[C@@H]1NS(=O)(=O)c2cccc(Cl)c2O[C@@H]1c1ccccc1 returned TAAR1 ag 0 and TAAR1 antagonist -30.
`CN(C)/C=C1\Oc2ccc3ccccc3c2C1=O` gave TAAR1 ag 6, NTR1 agonist 2, TAAR1 antagonist -3, OX1R antag-1 -1, OX1R antag-2 40 and CHO parental Ca 2.
COc1ccc(Br)cc1CNC(=O)CN1C(=O)C(c2ccccc2)Oc2cccnc21 (stereo unspecified) was read as TAAR1 ag -2, NTR1 agonist 5, TAAR1 antagonist -14, OX1R antag-1 -31, OX1R antag-2 28 and CHO parental Ca -2.
Screening O=C(Nc1nc(-c2nc3ccccc3s2)cs1)c1ccc(S(=O)(=O)N2CCOCC2)cc1 returned TAAR1 ag 33, NTR1 agonist 39, TAAR1 antagonist 69*, OX1R antag-1 11, OX1R antag-2 67*, CHO parental Ca 32*, nonsel antag count 52*, TAAR1 antag conf 70*, Ga16 nonsel ag 22* and TAAR1 ag count 25.
Cc1ccc(S(=O)(=O)NC(CC(C)C)C(=O)Oc2ccc3c4c(c(=O)oc3c2)CCC4)cc1 (stereo unspecified) was read as TAAR1 ag 10, NTR1 agonist 30, TAAR1 antagonist 67*, OX1R antag-1 -18, OX1R antag-2 15, CHO parental Ca -22, nonsel antag count 26*, TAAR1 antag conf 45, Ga16 nonsel ag 6 and TAAR1 ag count 4.
Cc1cc(C)cc([C@H]2C[C@]34CN(C(=O)OC(C)(C)C)S(=O)(=O)[C@H]3C[C@H]2O4)c1 was read as TAAR1 ag -2 and TAAR1 antagonist 3.
CCOc1ccc(N2C(=O)C(Cl)=C(Nc3ccccc3O)C2=O)cc1 was read as TAAR1 ag 15, NTR1 agonist -1, TAAR1 antagonist 57*, OX1R antag-1 2, OX1R antag-2 9, CHO parental Ca -26, nonsel antag count 28*, TAAR1 antag conf 39, Ga16 nonsel ag 12* and TAAR1 ag count 7.
Screening O=C(Nc1nc2c(Cl)ccc(Cl)c2s1)C1CC1 returned TAAR1 ag 3, NTR1 agonist -2, TAAR1 antagonist -11, OX1R antag-1 -15, OX1R antag-2 7 and CHO parental Ca -1.
`CC(C)(C)c1ccc(SC2=C[C@@]3(O)CC[C@@H](O)[C@@](Sc4ccc(C(C)(C)C)cc4)(C2=O)[C@H]3O)cc1` gave TAAR1 ag 4, TAAR1 antagonist 73*, nonsel antag count 33*, TAAR1 antag conf 40, Ga16 nonsel ag 2 and TAAR1 ag count -2.
Screening CN(C)S(=O)(=O)Oc1ccsc1C(=O)Nc1cccc(Cl)c1 returned TAAR1 ag -1, NTR1 agonist -2, TAAR1 antagonist 18, OX1R antag-1 -1, OX1R antag-2 3 and CHO parental Ca -4.
Screening Cc1cc(C)n(CCNC(=O)[C@@H](Cc2ccccc2)NC(=O)[C@H]2O[C@@H](n3ccc(=O)[nH]c3=O)[C@H](O)[C@@H]2O)n1 returned TAAR1 ag 1 and TAAR1 antagonist 13.
For CSc1ccc(CCNC(=O)c2ccc(CS(=O)Cc3ccc(Cl)cc3)o2)cc1 (stereo unspecified) the results were TAAR1 ag 9, NTR1 agonist 0, TAAR1 antagonist 53*, OX1R antag-1 -12, OX1R antag-2 21, CHO parental Ca -23, nonsel antag count 32*, TAAR1 antag conf 43, Ga16 nonsel ag 11 and TAAR1 ag count 8.
Screening COC(=O)[C@@]1(Sc2ccc(C)cc2)CC(=O)N(c2ccccc2)[C@@H]1c1ccccc1 returned TAAR1 ag 8, TAAR1 antagonist 95*, nonsel antag count 39*, TAAR1 antag conf 78*, Ga16 nonsel ag 7 and TAAR1 ag count 8.
CS(=O)(=O)c1ccc(Cl)c(NC(=O)CSc2nc3ccccc3c(=O)n2Cc2ccco2)c1 was read as TAAR1 ag 3, NTR1 agonist 14, TAAR1 antagonist 3, OX1R antag-1 -9, OX1R antag-2 7 and CHO parental Ca -17.
`CC(=O)c1ccccc1NC(=O)COC(=O)c1cc(C)oc1C` gave TAAR1 ag 34, NTR1 agonist 4, TAAR1 antagonist 54*, OX1R antag-1 -27, OX1R antag-2 11, CHO parental Ca -3, nonsel antag count 4, TAAR1 antag conf 10, Ga16 nonsel ag 0 and TAAR1 ag count 5.
CC(Oc1ccccc1)C(=O)Nc1ccc(NC(=O)c2ccccc2)cc1 (stereo unspecified) was read as TAAR1 ag 0, NTR1 agonist 1, TAAR1 antagonist -11, OX1R antag-1 6, OX1R antag-2 18 and CHO parental Ca -5.
Screening O=[N+]([O-])c1ccccc1N(S(=O)(=O)c1ccccc1)S(=O)(=O)c1ccccc1 returned TAAR1 ag 3, TAAR1 antagonist 72*, nonsel antag count 24*, TAAR1 antag conf 50*, Ga16 nonsel ag 3 and TAAR1 ag count 3.
O=C1c2ccccc2C(=O)N1CCc1nc(-c2ccc(Cl)cc2)no1 was read as TAAR1 ag 19, NTR1 agonist 2, TAAR1 antagonist 63*, OX1R antag-1 -10, OX1R antag-2 8, CHO parental Ca -5, nonsel antag count 29*, TAAR1 antag conf 37, Ga16 nonsel ag 6 and TAAR1 ag count 2.
COc1ccccc1C(=O)Nc1ccc(C(=O)Nc2ccccc2C(=O)O)cc1 was read as TAAR1 ag 2, NTR1 agonist 1, TAAR1 antagonist -57, OX1R antag-1 -13, OX1R antag-2 0 and CHO parental Ca -11.
